Laboratory results: ChEMBL document CHEMBL2203198, “Prodrugs of a CXC Chemokine-12 (CXCL12) Neutraligand Prevent Inflammatory Reactions in an Asthma Model in Vivo” (ACS Med Chem Lett, 2012)
Converted amounts (≈) assume the structure as drawn. The source made the active and inactive calls. The rule behind the calls is not given here.

Columns and labels:
Mus musculus [1] = assay: Prodrug activation in ovalbumin sensitized Balb/c mouse hypereosinophilia model assessed as chalcone-4 release in lungs at 30 nmol/kg administered intranasally; format: organism-based; settings: in vivo, inhaled_or_intranasal
Mus musculus [2] = assay: Antiinflammatory activity in ovalbumin sensitized Balb/c mouse hypereosinophilia model assessed as inhibition of lymphocyte recruitment at 30 nmol/kg administered intranasally 2 hrs prior to ovalbumin challenge measured 24 hrs post the last ovalbumin challenge by BAL analysis; format: functional, organism-based
Method in brief: (§1)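 8-day airway hypereosinophilia model in OVA-sensitized mice; OVA (10 μg in 25 μL saline, 12.5 μL/nostril) given intranasally on days 5, 6, 7 under ip ketamine 50 mg/kg/xylazine 3.33 mg/kg. Compound in PBS (25 μL) given intranasally 2 h before each challenge. BAL cell counts by hemocytometer plus Hemacolor-stained cytospin differentials (≥400 cells), as absolute numbers; n = 6 mice/group.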

Mus musculus [3] = assay: Antiinflammatory activity in ovalbumin sensitized Balb/c mouse hypereosinophilia model assessed as inhibition of macrophage recruitment at 30 nmol/kg administered intranasally 2 hrs prior to ovalbumin challenge measured 24 hrs post the last ovalbumin challenge by BAL analysis; format: functional, organism-based; method in brief: as §1
Mus musculus [4] = assay: Antiinflammatory activity in ovalbumin sensitized Balb/c mouse hypereosinophilia model assessed as inhibition of neutrophil recruitment at 30 nmol/kg administered intranasally 2 hrs prior to ovalbumin challenge measured 24 hrs post the last ovalbumin challenge by BAL analysis; format: functional, organism-based; method in brief: as §1
Mus musculus [5] = assay: Antiinflammatory activity in ovalbumin sensitized Balb/c mouse hypereosinophilia model assessed as inhibition of eosinophil recruitment at 30 nmol/kg administered intranasally 2 hrs prior to ovalbumin challenge measured 24 hrs post the last ovalbumin challenge by BAL analysis; format: functional; settings: inhaled or nasal; method in brief: as §1
[6] = biological target: T1, C-X-C chemokine receptor type 4 (Homo sapiens, UniProt P61073); assay: Inhibition of EGFP-tagged human CXCR4 expressed in HEK293 cells assessed as inhibition of CXCL12-TR binding at 5 uM incubated for 5 mins prior to CXCL12-TR addition by FRET assay; format: cell-based
Method in brief: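 Binding of Texas Red-labelled CXCL12 (100 nM) to EGFP-tagged CXCR4 read by FRET as real-time decline of EGFP emission at 510 nm. Compound tested at 5 μM; percent inhibition of binding reported.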

[7] = Half life in mouse lung homogenate by LC-MS analysis; format: ADME, tissue-based
Method in brief: (§2)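 Freshly prepared compound solutions (10 μM) incubated at 37 °C in PBS, mouse serum or mouse lung homogenate. Parent and released product followed by LC-MS, RP-HPLC on C18 with ammonium acetate pH 7.4/acetonitrile gradient, 365 nm detection. Half-life taken from disappearance over time.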

[8] = Half life in mouse serum by LC-MS analysis; format: ADME, cell-free; method in brief: as §2
[9] = Half life in PBS buffer by LC-MS analysis; format: physicochemical; method in brief: as §2
[10] = Solubility of the compound in HEPES buffer at pH 7.4 after 24 hrs; format: physicochemical
Method in brief: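 Thermodynamic solubility in aqueous HEPES buffer, pH 7.4, 22 °C, after 24 h incubation; tested up to 30 mM.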

Mus musculus [11] = assay: Prodrug activation in ovalbumin sensitized Balb/c mouse hypereosinophilia model assessed as chalcone-4 release in lungs at 22 nmol/kg administered intranasally after 15 mins; format: organism-based; settings: in vivo, inhaled_or_intranasal, 0.25 h
Method in brief: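 LC-MS detection of released parent chalcone in mouse lung tissue 15 min after intranasal dosing of prodrug.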

Mus musculus [12] = assay: Antiinflammatory activity in ovalbumin sensitized Balb/c mouse hypereosinophilia model assessed as inhibition of eosinophil recruitment administered intranasally 2 hrs prior to ovalbumin challenge for 3 days; format: functional, organism-based; method in brief: as §1
Mus musculus [13] = assay: Antiinflammatory activity in ovalbumin sensitized Balb/c mouse hypereosinophilia model assessed as inhibition of lymphocyte recruitment at 22 nmol/kg administered intranasally 2 hrs prior to ovalbumin challenge for 3 days; format: functional, organism-based; method in brief: as §1
Mus musculus [14] = assay: Antiinflammatory activity in ovalbumin sensitized Balb/c mouse hypereosinophilia model assessed as inhibition of macrophage recruitment at 22 nmol/kg administered intranasally 2 hrs prior to ovalbumin challenge for 3 days; format: functional, organism-based; method in brief: as §1
Mus musculus [15] = assay: Antiinflammatory activity in ovalbumin sensitized Balb/c mouse hypereosinophilia model assessed as inhibition of neutrophil recruitment at 22 nmol/kg administered intranasally 2 hrs prior to ovalbumin challenge for 3 days; format: functional, organism-based; method in brief: as §1
Mus musculus [16] = assay: Antiinflammatory activity in ovalbumin sensitized Balb/c mouse hypereosinophilia model assessed as inhibition of eosinophil recruitment at 22 nmol/kg administered intranasally 2 hrs prior to ovalbumin challenge for 3 days; format: functional; method in brief: as §1
[17] = biological target: T1, C-X-C chemokine receptor type 4; assay: Inhibition of EGFP-tagged human CXCR4 expressed in HEK293 cells assessed as inhibition of CXCL12-TR binding incubated for 5 mins prior to CXCL12-TR addition by FRET assay; format: cell-based

T1 sequence (P61073 whole entry): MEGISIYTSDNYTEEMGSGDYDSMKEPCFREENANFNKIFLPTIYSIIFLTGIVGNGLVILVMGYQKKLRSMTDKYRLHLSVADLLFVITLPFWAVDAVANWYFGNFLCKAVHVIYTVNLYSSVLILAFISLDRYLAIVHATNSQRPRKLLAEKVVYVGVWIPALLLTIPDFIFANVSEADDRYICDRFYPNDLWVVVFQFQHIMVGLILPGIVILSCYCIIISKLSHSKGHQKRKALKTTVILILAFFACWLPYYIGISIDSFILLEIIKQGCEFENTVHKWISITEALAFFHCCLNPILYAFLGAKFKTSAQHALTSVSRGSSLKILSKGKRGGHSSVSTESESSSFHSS

SMILES	Drug metabolism (Mus musculus [1])	inhibition (Mus musculus [2])	inhibition (Mus musculus [3])	inhibition (Mus musculus [4])	inhibition in vivo at 0.03 µmol/kg (Mus musculus [5]) [%]	inhibition [6] [%]	half-life [7] [h]	half-life [8] [h]	half-life [9] [h]	solubility at 24 h [10] [µM]	Drug metabolism (Mus musculus [11])	IC50 (Mus musculus [12]) [nmol/kg]	inhibition (Mus musculus [13])	inhibition (Mus musculus [14])	inhibition (Mus musculus [15])	inhibition in vivo at 0.022 µmol/kg (Mus musculus [16]; inhaled or nasal) [%]	inhibition (Mus musculus [16])	Ki [17] [µM]
COc1cc(/C=C/C(=O)c2ccc(Cl)cc2)ccc1OC(=O)[C@H](N)CO.Cl	Active	Active	inactive	Active	67	15	< 0.0833	< 0.0833	0.2	42	–	–	–	–	–	–	–	–
COc1cc(/C=C/C(=O)c2ccc(Cl)cc2)ccc1OP(=O)([O-])[O-].[Na+].[Na+]	Active	Active	inactive	Active	64	5	< 0.25	2	> 10	> 30000	Active	10	Active	inactive	Active	56	–	–
COc1cc(/C=C/C(=O)c2ccc(Cl)cc2)ccc1OS(=O)(=O)[O-].[Na+]	Active	Active	inactive	Active	69	4	0.5	> 10	> 10	1430	–	–	–	–	–	–	–	–
COc1cc(/C=C/C(=O)c2ccc(Cl)cc2)ccc1O	Active	–	–	–	–	90	> 6	> 10	> 10	9 (≈ 2.6 µg/mL)	–	–	inactive	inactive	inactive	–	inactive	0.053
